Data published in ChEMBL document CHEMBL2146371, “Biologically active dibenzofurans from Pilidiostigma glabrum, an endemic Australian Myrtaceae” (J Nat Prod, 2012).
In brackets after ≈: the same amount, converted by molar mass. Activity calls are given as the source filed them. The calls are words filed in the database; no cut-off is given here.

What was measured:
Staphylococcus aureus [1] = test: Antibacterial activity against Staphylococcus aureus ATCC 29213 after overnight incubation by broth microdilution method; format: functional
Summary of the method: (§1)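 Broth microdilution (CLSI M7A7, modified) in tryptone soya broth with 0.025 g/mL glucose, replacing Mueller-Hinton. Compounds were 2-fold serially diluted in TSB containing 2% DMSO. Inoculum came from a 0.5 McFarland suspension diluted 1:100, giving about 5 × 10^5 cfu in 100 μL. Plates were incubated overnight at 37 °C. MIC = lowest concentration with no growth visible to the unaided eye.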

Staphylococcus aureus [2] = test: Antibacterial activity against Staphylococcus aureus ATCC 29213 incubated overnight followed by compound transfer to TSB medium measured after overnight incubation by cell counting; format: functional
Staphylococcus aureus [3] = test: Antibacterial activity against Staphylococcus aureus ATCC 25923 after overnight incubation by broth microdilution method; format: functional; summary of the method: as §1
Staphylococcus aureus [4] = test: Antibacterial activity against Staphylococcus aureus ATCC 25923 incubated overnight followed by compound transfer to TSB medium measured after overnight incubation by cell counting; format: functional
[5] = system: Staphylococcus epidermidis; test: Antibacterial activity against Staphylococcus epidermidis ATCC 35984 after overnight incubation by broth microdilution method; format: functional; summary of the method: as §1
[6] = system: Staphylococcus epidermidis; test: Antibacterial activity against Staphylococcus epidermidis ATCC 35984 incubated overnight followed by compound transfer to TSB medium measured after overnight incubation by cell counting; format: functional
Escherichia coli = test: Antibacterial activity against Escherichia coli ATCC 25922 after overnight incubation by broth microdilution method; format: functional; summary of the method: as §1
RAW264.7 [7] = test: Antiinflammatory activity in mouse RAW264.7 cells assessed as inhibition of LPS-induced nitric oxide production incubated for 1 hr prior to LPS-challenge measured after 20 hrs by Griess method; format: functional, cell-based
Summary of the method: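 RAW264 cells (10^6 cells/mL, 120 μL/well) were pre-incubated for 20 h. Compounds in DMSO, diluted 20-fold in medium, were added for 1 h. LPS (10 μL of 10 μg/mL) was then added and incubation continued for 20 h. Nitrite was measured by Griess reagent (23 °C, 20 min, A550) against 0–100 μM standards. Triplicate; expressed as a percentage of solvent control.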

RAW264.7 [8] = test: Antiinflammatory activity in mouse RAW264.7 cells assessed as inhibition of LPS-induced TNFalpha production incubated for 1 hr prior to LPS-challenge measured after 20 hrs by immunoassay; format: functional, cell-based
Summary of the method: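 TNF-α was measured by mouse ELISA kit in the same LPS-stimulated RAW264 supernatants as the nitrite assay. Compounds were added 1 h before LPS (10 μL of 10 μg/mL), followed by 20 h incubation.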

[9] = Antiinflammatory activity in Swiss albino mouse 3T3 cells assessed as inhibition of calcium ionophore A23187-induced PGE2 synthesis incubated for 3 hrs prior to calcium ionophore A23187-challenge measured after 15 mins by enzyme immunoassay; format: functional, cell-based; settings: NIH3T3
Summary of the method: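 3T3 cells were seeded at 27 × 10^3/well in phenol-red-free DMEM with 5% FBS and 5% newborn calf serum, then left to attach overnight. Compounds in DMSO (0.5% final) were added for 3 h at 37 °C. A23187 (0.5 mM, 10 μL/well) was then added for 15 min. Supernatant was diluted 81-fold and PGE2 measured by EIA. Triplicate; percent inhibition relative to DMSO control.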

[10] = Cytotoxicity against mouse RAW264.7 cells after 24 hrs by ATPlite assay; format: cell-based; settings: read-out: ED50
Summary of the method: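 RAW264 cells were plated at 30 000/well in DMEM with 10% FBS. Compounds were tested at six concentrations from DMSO stocks diluted 20-fold in medium, for 24 h at 37 °C, 5% CO2. Cellular ATP was read by ATPlite luminescence. Triplicate; ED50 with 95% CI from curve fitting.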

[11] = Cytotoxicity against Swiss albino mouse 3T3 cells; format: cell-based, NIH3T3; settings: read-out: ED50 (the source's name)
RAW264.7 [12] = test: Selectivity index, ratio of cytotoxic ED50 for mouse RAW264.7 cells to IC50 for LPS-induced nitric oxide synthesis in mouse RAW264.7 cells; format: functional
Summary of the method: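 Selectivity index = RAW264 cytotoxicity ED50 (24 h ATPlite) divided by IC50 for inhibition of LPS-induced nitrite production in RAW264 cells.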

[13] = Antioxidant activity against AAPH-induced fluorescein peroxidation assessed as trolox equivalent measured every min for 35 mins by fluorimetric analysis; format: functional
Summary of the method: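 ORAC: samples were diluted from 20 mg/mL DMSO stock into 75 mM phosphate buffer (pH 7.4), then 2-fold serially, with each tested at two concentrations. Reaction used fluorescein (10 μL, 5 μM) and AAPH (170 μL, 20 mM). Fluorescence was read every minute for 35 min at 37 °C. Values come from a Trolox standard curve (12.5–100 μM) of net AUC and are given as μmol TE/g. Quadruplicate.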

NIH3T3 = test: Selectivity index, ratio of cytotoxic ED50 for Swiss albino mouse 3T3 cells to IC50 for calcium ionophore A23187-induced PGE2 synthesis in Swiss albino mouse 3T3 cells; format: functional
Pseudomonas aeruginosa = test: Antibacterial activity against Pseudomonas aeruginosa ATCC 27853 after overnight incubation by broth microdilution method; format: functional; summary of the method: as §1

Row | Structure (SMILES) | MIC (Staphylococcus aureus [1]) | MIC (Staphylococcus aureus [3]) | MIC [5] | MIC (Escherichia coli) | IC50 (RAW264.7 [7]) | IC50 [9] | MIC (Pseudomonas aeruginosa) | MBC (Staphylococcus aureus [2]) | MBC (Staphylococcus aureus [4]) | MBC [6] | inhibition (RAW264.7 [7]) | inhibition (RAW264.7 [8]) | CC50 at 24 h [10] | CC50 [11] | Selectivity Index (RAW264.7 [12]) | Activity [13] | Selectivity Index (NIH3T3)
1 | CC[C@H](C)C(=O)c1c(O)c(C)c2oc3c(C)c(O)c(C(=O)CC(C)C)c(O)c3c2c1O [RHODOMYRTOXIN C] | 7.2 µM (≈ 3.09 µg/mL) | 0.9 µM (≈ 0.386 µg/mL) | 1.9 µM (≈ 0.814 µg/mL) | inactive | 1.2 µM | 3.4 µM | – | 7.2 µM (≈ 3.09 µg/mL) | 0.9 µM (≈ 0.386 µg/mL) | 1.9 µM (≈ 0.814 µg/mL) | Dose-dependent effect | inactive | 1.4 µM | 7 µM | 1.17 | 1010 µmol/g | 2.06
2 | Oc1cc(O)c2c(c1)O[C@H](c1ccc(O)c(O)c1)[C@H](O)C2 | – | – | – | – | – | – | – | – | – | – | – | – | – | – | – | 29200 µmol/g | –
3 | C[C@H]1COc2c(N3CCN(C)CC3)c(F)cc3c(=O)c(C(=O)O)cn1c23 [LEVOFLOXACIN] | < 0.53 µM | < 0.53 µM | < 0.53 µM | < 0.53 µM | – | – | < 0.53 µM | – | – | – | – | – | – | – | – | – | –
4 | Cc1c(O)c(C(=O)C(C)C)c(O)c2c1oc1c(C)c(O)c(C(=O)C(C)C)c(O)c12 | 2.7 µM (≈ 1.08 µg/mL) | 2.7 µM (≈ 1.08 µg/mL) | 2.7 µM (≈ 1.08 µg/mL) | inactive | 3.4 µM | 4.5 µM | inactive | 11.4 µM (≈ 4.56 µg/mL) | 5.7 µM (≈ 2.28 µg/mL) | 22.7 µM (≈ 9.09 µg/mL) | Dose-dependent effect | inactive | 12 µM | 15.3 µM | 3.53 | 1450 µmol/g | 3.4

The next lines start with results.

Row | MIC (Staphylococcus aureus [1]) | MIC (Staphylococcus aureus [3]) | MIC [5] | MIC (Escherichia coli) | IC50 (RAW264.7 [7]) | IC50 [9] | MIC (Pseudomonas aeruginosa) | Structure (SMILES) | MBC (Staphylococcus aureus [2]) | MBC (Staphylococcus aureus [4]) | MBC [6] | inhibition (RAW264.7 [7]) | inhibition (RAW264.7 [8]) | CC50 at 24 h [10] | CC50 [11] | Selectivity Index (RAW264.7 [12]) | Activity [13] | Selectivity Index (NIH3T3)
5 | 7.2 µM (≈ 3.09 µg/mL) | 3.7 µM (≈ 1.59 µg/mL) | 3.7 µM (≈ 1.59 µg/mL) | inactive | 5 µM | > 200 µM | – | CC[C@H](C)C(=O)c1c(O)c(C)c(O)c2c1oc1c(C(=O)[C@@H](C)CC)c(O)c(C)c(O)c12 | 14.7 µM (≈ 6.3 µg/mL) | 3.7 µM (≈ 1.59 µg/mL) | 3.7 µM (≈ 1.59 µg/mL) | Dose-dependent effect | inactive | 6.8 µM | 24.1 µM | 1.36 | 3640 µmol/g | –
6 | 26.5 µM (≈ 10.6 µg/mL) | 13.2 µM (≈ 5.29 µg/mL) | 13.2 µM (≈ 5.29 µg/mL) | inactive | 89 µM | > 200 µM | inactive | Cc1c(O)c(C(=O)C(C)C)c2oc3c(C(=O)C(C)C)c(O)c(C)c(O)c3c2c1O | 26.5 µM (≈ 10.6 µg/mL) | 26.5 µM (≈ 10.6 µg/mL) | 13.2 µM (≈ 5.29 µg/mL) | – | inactive | 142 µM | 44 µM | 1.6 | 609 µmol/g | –
7 | 3.9 µM (≈ 1.62 µg/mL) | 0.5 µM (≈ 0.207 µg/mL) | 1.9 µM (≈ 0.787 µg/mL) | inactive | 0.6 µM | 6 µM | – | CC[C@H](C)C(=O)c1c(O)c(C)c2oc3c(C)c(O)c(C(=O)C(C)C)c(O)c3c2c1O | 3.9 µM (≈ 1.62 µg/mL) | 1.9 µM (≈ 0.787 µg/mL) | 3.9 µM (≈ 1.62 µg/mL) | Dose-dependent effect | inactive | 6.5 µM | 9.4 µM | 10.83 | 2580 µmol/g | 1.57
8 | 12.1 µM (≈ 5.01 µg/mL) | 6 µM (≈ 2.49 µg/mL) | 6 µM (≈ 2.49 µg/mL) | inactive | 4.4 µM | > 200 µM | – | CC[C@H](C)C(=O)c1c(O)c(C)c(O)c2c1oc1c(C(=O)C(C)C)c(O)c(C)c(O)c12 | 24.1 µM (≈ 9.99 µg/mL) | 24.1 µM (≈ 9.99 µg/mL) | 6 µM (≈ 2.49 µg/mL) | Dose-dependent effect | inactive | 17.6 µM | 22.3 µM | 4 | 6280 µmol/g | –
